Measurements published in ChEMBL document CHEMBL4373657, “Derivatives of a new heterocyclic system - pyrano[3,4-c][1,2,4]triazolo[4,3-a]pyridines: synthesis, docking analysis and neurotropic activity” (Medchemcomm, 2019).
Active and inactive are the calls of the source. The rule behind the calls is not given here.

Experiments:
[1] = Neurotoxicity in ip dosed mouse assessed as myorelaxation measured for 2 mins by rotarod test; assay type: toxicity, organism-based; conditions: in vivo
Outline: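 Mice were placed on a corrugated rubber-coated metal rod rotating at 5 rpm, and the number staying on for 2 min was counted. TD50 was derived by Litchfield–Wilcoxon probit analysis.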

[2] = Neurotoxicity in mouse assessed as motor coordination at 50 to 100 mg/kg, ip by rotarod test; assay type: toxicity, organism-based; conditions: in vivo
Outline: (§1)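 Mice dosed i.p. at 50–100 mg kg–1; reference drugs given at effective anticonvulsant doses. Mice were placed on a corrugated rubber-coated metal rod rotating at 5 rpm, and the number staying on for 2 min was counted. TD50 was derived by Litchfield–Wilcoxon probit analysis.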

Mus musculus [3] = assay: Anticonvulsant activity in mouse assessed as MES-induced […] seizures at 10 to 100 mg/kg, ip administered 45 mins before electrical stimulation; assay type: functional, organism-based
Mus musculus [4] = assay: Anticonvulsant activity in mouse assessed as MES-induced tonic seizures at 10 to 100 mg/kg, ip administered 45 mins before electrical stimulation; assay type: functional, organism-based
Outline: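 Mice, 8 per dose. Compounds given i.p. at 10, 25, 50, 75 or 100 mg kg–1 in carboxymethylcellulose/Tween-80 suspension, 45 min before maximal electroshock (50 mA, 0.2 s, 50 imp s–1); controls received emulsifier. Endpoint was prevention of the tonic-extensor phase.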

[5] = Neurotoxicity in mouse assessed as myorelaxation at 50 to 100 mg/kg, ip measured for 2 mins by rotarod test; assay type: toxicity, organism-based; conditions: in vivo; outline: as §1
[6] = Neurotoxicity in ip dosed mouse assessed as maximum tolerated dose by rotarod test; assay type: toxicity, organism-based; conditions: in vivo
Outline: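 Mice given compounds i.p. at […] to 1800 mg/kg to establish the maximal tolerated dose.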

Mus musculus [7] = assay: Anticonvulsant activity in mouse assessed as proportion of animals displaying reduction in PTZ-induced clonic seizures at 50 mg/kg, ip administered 45 mins before PTZ stimulation relative to control; assay type: functional; parameters: scale not given: the % may be the effect or the level left
Outline: (§2)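 Outbred mice (18–22 g), 8 per dose. Compounds given i.p. at 10–100 mg kg–1 as a carboxymethylcellulose/Tween-80 suspension, 45 min before s.c. pentylenetetrazole 90 mg kg–1; controls received emulsifier. Endpoint was prevention of clonic seizures. ED50 was derived by Litchfield–Wilcoxon probit analysis.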

[8] = Protection index, ratio of TD50 for neurotoxicity in ip dosed mouse to ED50 for anticonvulsant activity in ip dosed mouse; assay type: toxicity, organism-based; conditions: in vivo, read-out: Ratio TD50/ED50
Mus musculus [9] = assay: Antidepressant activity in mouse assessed as total time of immobilization at 50 mg/kg, ip measured for 6 mins by forced swimming test (reference value: 81 secs); assay type: functional
Outline: (§3)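 Each mouse swam in a glass container (22 cm high, 14 cm diameter) one-third filled with water, under natural light. Over 6 min, latency to first immobilization, total immobilization time and total active swimming time were recorded.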

Rattus norvegicus [10] = assay: Antianxiety activity in Wistar rat assessed as increase in number of sniffing cell examinations at 50 mg/kg, ip measured for 5 mins by open field test; assay type: functional, organism-based
Outline: (§4)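 Male Wistar rats (120–140 g), n = 8 per compound, control and reference. Single i.p. dose of 50 mg kg–1 as a suspension in methylcarboxycellulose with Tween-80; controls received emulsifier. Daytime, natural light. Over 5 min, horizontal movements, rearings (vertical movements) and cell sniffings were counted.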

Mus musculus [11] = assay: Anticonvulsant activity in ip dosed mouse assessed as reduction in PTZ-induced clonic seizures administered 45 mins before PTZ stimulation; assay type: functional; outline: as §2
Mus musculus [12] = assay: Antianxiety activity in mouse assessed as increase in time spent in open arms at 50 mg/kg, ip measured for 5 mins by elevated plus maze test; assay type: functional
Mus musculus [13] = assay: Antianxiety activity in mouse assessed as time spent in closed arms at 50 mg/kg, ip measured for 5 mins by elevated plus maze test (reference value: 278.2 secs); assay type: functional
Rattus norvegicus [14] = assay: Antianxiety activity in Wistar rat assessed as horizontal movement of animals at 50 mg/kg, ip measured for 5 mins by open field test; assay type: functional, organism-based; outline: as §4
Mus musculus [15] = assay: Sedative activity in mouse assessed as time spent in center at 50 mg/kg, ip measured for 5 mins by elevated plus maze test (reference value: 21.8 secs); assay type: functional
Mus musculus [16] = assay: Antidepressant activity in mouse assessed as latent period of first immobilization at 50 mg/kg, ip measured for 6 mins by forced swimming test (reference value: 92 secs); assay type: functional; outline: as §3
Rattus norvegicus [17] = assay: Antianxiety activity in Wistar rat assessed as vertical movement of animals at 50 mg/kg, ip measured for 5 mins by open field test; assay type: functional, organism-based; outline: as §4
Mus musculus [18] = assay: Antidepressant activity in mouse assessed as total time of active swimming at 50 mg/kg, ip measured for 6 mins by forced swimming test (reference value: 282 secs); assay type: functional; outline: as §3
Mus musculus [19] = assay: Anticonvulsant activity in mouse assessed as reduction in PTZ-induced clonic seizures at 25 mg/kg, ip administered 45 mins before PTZ stimulation; assay type: functional, organism-based; outline: as §2

Structure (SMILES) | TD50 at 2 min [1] [mg/kg] | Activity [2] | Activity (Mus musculus [3]) | Activity (Mus musculus [4]) | Activity [5] | MTD [6] [mg/kg] | Activity (Mus musculus [7]) [%] | selectivity ratio [8] | Time (Mus musculus [9]) [s] | Activity (Rattus norvegicus [10]) | ED50 (Mus musculus [11]) [mg/kg] | Time (Mus musculus [12]) [s] | Time (Mus musculus [13]) [s] | Activity (Rattus norvegicus [14]) | Time (Mus musculus [15]) [s] | Time (Mus musculus [16]) [s] | Activity (Rattus norvegicus [17]) | Time (Mus musculus [18]) [s] | anticonvulsant activity (active/inactive) (Mus musculus [19])
Cc1ccc(Nc2c(C#N)c3c(c4nnc(SCc5ccccc5Cl)n24)COC(C)(C)C3)cc1 | > 500 | Non-Toxic | inactive | inactive | Non-Toxic | 1350 | 40 | – | – | – | – | – | – | – | – | – | – | – | –
CCOC(=O)C(Sc1nnc2c3c(c(C#N)c(Nc4ccccc4)n12)CC(C)(C)OC3)c1ccccc1 (configuration not stated) | 520 | Non-Toxic | inactive | inactive | Non-Toxic | 1200 | 60 | 11.8 | 76 | Active | 44 | 6 | 199 | inactive | 95 | 156 | inactive | 284 | Active
Cc1cccc(NC(=O)CSc2nnc3c4c(c(C#N)c(Nc5ccccc5)n23)CC(C)(C)OC4)c1 | > 500 | Non-Toxic | inactive | inactive | Non-Toxic | 1300 | 20 | – | – | – | – | – | – | – | – | – | – | – | –
COc1cccc(NC(=O)CSc2nnc3c4c(c(C#N)c(Nc5ccc(C)cc5)n23)CC(C)(C)OC4)c1 | > 500 | Non-Toxic | inactive | inactive | Non-Toxic | 1100 | 40 | – | – | – | – | – | – | – | – | – | – | – | –
COc1ccc(NC(=O)CSc2nnc3c4c(c(C#N)c(Nc5ccc(C)cc5)n23)CC(C)(C)OC4)cc1 | > 500 | Non-Toxic | inactive | inactive | Non-Toxic | 1250 | 40 | – | – | – | – | – | – | – | – | – | – | – | –
Cc1ccc(Nc2c(C#N)c3c(c4nnc(SCc5ccc([N+](=O)[O-])cc5)n24)COC(C)(C)C3)cc1 | > 500 | Non-Toxic | inactive | inactive | Non-Toxic | 1200 | 40 | – | – | – | – | – | – | – | – | – | – | – | –
CC1(C)Cc2c(C#N)c(Nc3ccccc3)n3c(SCC(=O)N(c4ccccc4)c4ccccc4)nnc3c2CO1 | 580 | Non-Toxic | inactive | inactive | Non-Toxic | 1250 | 80 | 27.6 | 43 | Active | 21 | 88 | 133 | inactive | 79 | 162 | inactive | 317 | Active
CC1(C)Cc2c(C#N)c(Nc3ccccc3)n3c(SCC(=O)Nc4ccc(Cl)c(Cl)c4)nnc3c2CO1 | > 500 | Non-Toxic | inactive | inactive | Non-Toxic | 1150 | 20 | – | – | – | – | – | – | – | – | – | – | – | –
COc1ccc(CSc2nnc3c4c(c(C#N)c(Nc5ccc(C)cc5)n23)CC(C)(C)OC4)cc1 | 600 | Non-Toxic | inactive | inactive | Non-Toxic | 1500 | 60 | 13.6 | 71 | Active | 44 | 11.4 | 200.6 | inactive | 88 | 158 | inactive | 289 | Active
Cc1ccc(Nc2c(C#N)c3c(c4nnc(SCC(=O)c5ccc([N+](=O)[O-])cc5)n24)COC(C)(C)C3)cc1 | > 500 | Non-Toxic | inactive | inactive | Non-Toxic | 1250 | 40 | – | – | – | – | – | – | – | – | – | – | – | –
CC1(C)Cc2c(C#N)c(Nc3ccccc3)n3c(SCC(=O)c4ccc(Cl)cc4)nnc3c2CO1 | > 500 | Non-Toxic | inactive | inactive | Non-Toxic | 1150 | 20 | – | – | – | – | – | – | – | – | – | – | – | –
CCCCN(CCCC)C(=O)CSc1nnc2c3c(c(C#N)c(Nc4ccccc4)n12)CC(C)(C)OC3 | > 500 | Non-Toxic | inactive | inactive | Non-Toxic | 1000 | 20 | – | – | – | – | – | – | – | – | – | – | – | –
CC1(C)Cc2c(C#N)c(Nc3ccccc3)n3c(SCC(=O)c4ccc([N+](=O)[O-])cc4)nnc3c2CO1 | > 520 | Non-Toxic | inactive | inactive | Non-Toxic | 1250 | 40 | – | – | – | – | – | – | – | – | – | – | – | –
